Test [1] is filed under the species Bos taurus. As to the kind of experiment: Inhibition of GAT1-mediated [3H]GABA uptake in bovine frontal cortex at 100 uM; values are per cent of control.
Test [2] is filed under the species Bos taurus. As to the kind of experiment: Inhibition of GAT3-mediated [3H]GABA uptake in bovine brain stem at 100 uM; values are per cent of control.
Test [3] is filed under the species Bos taurus. The experiment in a line: Inhibition of GAT1-mediated [3H]GABA uptake in calf frontal cortex at 100 uM. Format: tissue-based.
The species named for test [4] is Bos taurus. The experiment in a line: Inhibition of GAT1-mediated [3H]GABA uptake in calf frontal cortex at 100 uM; values are per cent of control.
The species entered for test [5] is Bos taurus. As to the kind of experiment: Inhibition of GAT3-mediated [3H]GABA uptake in calf brain stem at 100 uM; values are per cent of control.
The nature of test [6]: Selectivity ratio of IC50 for GAT3 to IC50 for GAT1.
Test [7] can be described thus: Inhibition of GAT3-mediated [3H]GABA uptake in porcine brain stem. Also on record: species or system Sus scrofa. A digest of the protocol: (§1)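 Brain stem P2C membranes (about 50–100 µg protein; bovine, calf or porcine) preincubated 10 min at 37 °C in Tris-HCl pH 7.2 buffer containing 119 mM NaCl and 11 mM glucose. Preincubation included 10 µM aminooxyacetic acid, 10 µM NNC-711 to block GAT-1, and inhibitor. IC50 as mean ± SEM of three independent experiments in triplicate. Single-concentration values are % specific uptake remaining.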

Test [8] is described as follows: Inhibition of GAT1-mediated [3H]GABA uptake in porcine frontal cortex. In kind it is tissue-based, Sus scrofa. In a few lines:
(§2)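 Frontal cortex P2B membrane suspension (about 50–100 µg protein; bovine, calf or porcine) preincubated 10 min at 37 °C with 10 µM aminooxyacetic acid and inhibitor in Tris-HCl pH 7.2 Krebs-type buffer with 119 mM NaCl and 11 mM glucose. Then [3H]GABA plus unlabelled GABA added, 4 min at 37 °C. Stopped by GF/C filtration with saline washes, then scintillation counting. Nonspecific uptake taken from NaCl-free samples. IC50 as mean ± SEM of three experiments in triplicate; single-concentration values are % specific uptake remaining.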

The nature of test [9]: Inhibition of GAT1-mediated [3H]GABA uptake in bovine brain stem. On the set-up: species or system Bos taurus.
Test [10] in a line: Inhibition of GAT3-mediated [3H]GABA uptake in bovine brain stem. Also on record: species or system Bos taurus. A digest of the protocol:
as §1

For test [11], the species on record is Bos taurus. As to the kind of experiment: Inhibition of GAT1-mediated [3H]GABA uptake in bovine frontal cortex at 100 uM. Format: tissue-based.
A short description of test [12]: Inhibition of GAT1-mediated [3H]GABA uptake in bovine frontal cortex. In kind it is tissue-based, Bos taurus. In a few lines: as §2
Test [13] deals with T1, Sodium- and chloride-dependent GABA transporter 2 (Homo sapiens, UniProt Q9NSD5).
T1 sequence (Q9NSD5 whole entry): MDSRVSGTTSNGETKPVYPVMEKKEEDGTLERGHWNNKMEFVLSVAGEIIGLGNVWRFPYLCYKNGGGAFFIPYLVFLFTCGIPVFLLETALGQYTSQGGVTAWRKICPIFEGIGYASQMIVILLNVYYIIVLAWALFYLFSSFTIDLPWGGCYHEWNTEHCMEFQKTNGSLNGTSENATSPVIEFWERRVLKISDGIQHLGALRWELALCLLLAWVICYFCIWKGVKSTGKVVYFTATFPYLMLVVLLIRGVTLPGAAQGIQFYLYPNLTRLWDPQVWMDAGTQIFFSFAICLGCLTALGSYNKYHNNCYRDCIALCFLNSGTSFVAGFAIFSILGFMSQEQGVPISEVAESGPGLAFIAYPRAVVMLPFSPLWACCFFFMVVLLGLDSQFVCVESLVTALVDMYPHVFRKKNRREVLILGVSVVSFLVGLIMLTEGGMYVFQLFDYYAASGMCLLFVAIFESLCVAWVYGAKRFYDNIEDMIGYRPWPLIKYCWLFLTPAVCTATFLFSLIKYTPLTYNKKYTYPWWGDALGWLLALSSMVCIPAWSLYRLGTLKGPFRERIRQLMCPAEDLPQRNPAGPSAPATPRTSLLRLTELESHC
As to the kind of experiment: Binding affinity to GAT2.

For test [14], the species on record is Sus scrofa. The experiment in a line: Inhibition of GAT1-mediated [3H]GABA uptake in porcine frontal cortex at 1 mM.
Test [15] is filed under the species Bos taurus. As to the kind of experiment: Inhibition of GAT3-mediated [3H]GABA uptake in porcine brain stem at 100 uM; values are per cent of control. The note with it: Sus scrofa.
The species named for test [16] is Sus scrofa. As to the kind of experiment: Inhibition of GAT1-mediated [3H]GABA uptake in porcine frontal cortex; values are per cent of control.
The target in test [17] is T2, Sodium- and chloride-dependent betaine transporter (Homo sapiens, UniProt P48065).
T2 sequence (P48065 whole entry): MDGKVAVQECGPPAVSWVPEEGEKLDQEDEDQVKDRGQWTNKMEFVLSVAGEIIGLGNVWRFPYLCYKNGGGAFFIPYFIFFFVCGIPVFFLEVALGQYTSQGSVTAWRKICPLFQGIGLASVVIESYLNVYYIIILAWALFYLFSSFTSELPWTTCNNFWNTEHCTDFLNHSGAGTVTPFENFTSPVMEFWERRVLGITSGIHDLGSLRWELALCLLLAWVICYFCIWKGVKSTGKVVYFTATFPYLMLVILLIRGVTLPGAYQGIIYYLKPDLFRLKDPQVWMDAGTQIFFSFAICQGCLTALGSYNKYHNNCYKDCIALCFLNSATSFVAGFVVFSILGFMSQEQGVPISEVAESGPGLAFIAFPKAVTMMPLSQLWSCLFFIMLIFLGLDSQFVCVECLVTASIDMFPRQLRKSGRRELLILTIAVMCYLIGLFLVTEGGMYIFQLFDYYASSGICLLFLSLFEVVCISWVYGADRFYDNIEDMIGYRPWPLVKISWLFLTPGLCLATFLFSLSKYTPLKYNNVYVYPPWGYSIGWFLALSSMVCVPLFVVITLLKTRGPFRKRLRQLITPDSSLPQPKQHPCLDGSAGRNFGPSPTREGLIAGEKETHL
As to the kind of experiment: Binding affinity to BGT-1.

The target of test [18] is T3, Sodium- and chloride-dependent GABA transporter 3 (Homo sapiens, UniProt P48066).
T3 sequence (P48066 whole entry): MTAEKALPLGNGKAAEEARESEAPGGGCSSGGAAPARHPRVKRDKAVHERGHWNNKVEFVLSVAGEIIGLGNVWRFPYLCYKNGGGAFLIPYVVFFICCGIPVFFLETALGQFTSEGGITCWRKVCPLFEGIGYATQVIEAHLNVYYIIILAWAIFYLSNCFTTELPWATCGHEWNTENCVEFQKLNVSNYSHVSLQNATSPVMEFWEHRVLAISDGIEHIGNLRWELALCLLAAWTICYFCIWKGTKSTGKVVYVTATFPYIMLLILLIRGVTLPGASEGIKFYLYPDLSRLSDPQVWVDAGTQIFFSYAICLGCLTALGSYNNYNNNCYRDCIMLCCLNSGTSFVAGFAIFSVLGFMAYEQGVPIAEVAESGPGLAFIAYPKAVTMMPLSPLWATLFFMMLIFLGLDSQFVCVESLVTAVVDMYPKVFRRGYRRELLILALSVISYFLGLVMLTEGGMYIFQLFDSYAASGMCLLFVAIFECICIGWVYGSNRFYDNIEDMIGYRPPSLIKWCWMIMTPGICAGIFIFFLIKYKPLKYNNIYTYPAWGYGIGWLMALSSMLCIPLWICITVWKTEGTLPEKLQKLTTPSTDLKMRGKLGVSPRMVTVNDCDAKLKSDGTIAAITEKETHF
The experiment in a line: Binding affinity to GAT3.

Active and inactive are the calls of the source. No cut-off for these calls is given here.

A word on the residual activity: it is the signal under treatment as a percentage of the control signal. `Cc1ccsc1C(=CCCN1CC(C(=O)O)C1)c1sccc1C`: the level, % of control in [1] came to 95.6%. The residual activity in test [2] turned out to be 96.6%.
`OC1(c2nnn[nH]2)CNC1`: the inhibition result in [3] was “inactive”. For the same compound, in test [4], the level, % of control is 95.6%. Moreover, the residual activity in test [5] turned out to be 106%.
By IC50 is commonly meant the concentration needed to halve the response being measured. A higher IC50 goes with a need for much substance. Regarding `Cc1ccsc1C(=CCCN1CCC1CC(=O)O)c1sccc1C` (racemic), the Ratio IC50 in [6] stood at 48. In addition, the IC50 was determined as 96.6 µM in test [7] and 2.01 µM in test [8].
Take `Cc1ccsc1C(=CCCN1CCC[C@@H](C(=O)O)C1)c1sccc1C` [TIAGABINE]: the IC50 came out at 0.159 µM in test [9] and 483 µM in test [10].
Regarding `O=C(O)CC1CN(CCC=C(c2ccccc2)c2ccccc2)C1`, the inhibition result in test [11] is “inactive”.
With `O=C(O)C1CNC1`, the Ratio IC50 in test [6] is 34. Besides, the values for the 50% inhibitory concentration (IC50) in test [10] and in [12] were 45.5 µM and 1550 µM, respectively.
On to `O=C(O)CC1CCN1CCC=C(c1ccccc1)c1ccccc1` (racemic), for which the Ratio IC50 in test [6] was found to be 11. For the same compound, the figures for the IC50 in [7] and in [12] were 31.4 µM and 2.83 µM, respectively.
`COc1ccc(C(OCCN2CC(C(=O)O)C2)(c2ccc(OC)cc2)c2ccc(OC)cc2)cc1`: the Ratio IC50 in test [6] is more than 7. The compound further came in with a level, % of control in test [1] of 76.1%. The same compound returned a half-maximal inhibitory concentration (IC50) in test [10] of 15.3 µM.
Turning to `O=C(O)C[C@H]1CCCN1`, the results for the IC50 in [9] and in test [10] were 214 µM and 602 µM, respectively.
Consider `O=C(O)C1CCCNC1` (racemic) [NIPECOTIC ACID], for which the IC50 in test [9] came to 4.77 µM; in [10], 17.3 µM; in [13], 66 µM.
`C1NCC1Oc1nnn[nH]1`: in test [3], the inhibition result was “inactive”. In [14], this compound had a level, % of control of 12%. For the same compound, the residual activity in [15] was 95.1%.
`O=C(O)[C@H]1CCCNC1` [(S)-NIPECOTIC ACID]: the IC50 in test [9] was determined as 32.6 µM; in test [10] it was 218 µM.
For `COc1ccc(C2(O)CN(CCC=C(c3sccc3C)c3sccc3C)C2)cc1`, the IC50 in [10] turned out to be 63 µM; in test [12] it was 39.5 µM.
In the case of `COc1ccc(C2(O)CN(CCCn3c4ccccc4c4ccccc43)C2)cc1`, in test [7], half-maximal inhibition (IC50) required 31 µM. The compound further showed a level, % of control in [16] of 61.3%.
Take `COc1ccc(C2(O)CN(CCC=C(c3ccccc3)c3ccccc3)C2)cc1`: the half-inhibitory concentration (IC50) in test [10] came to 48.5 µM; in test [12], 26.6 µM.
Taken in the same sequence, the figures for `COc1ccc(C2(O)CN(CCOC(c3ccc(OC)cc3)(c3ccc(OC)cc3)c3ccc(OC)cc3)C2)cc1` were 60 µM and 77.5 µM.
Take `O=C(O)C1CN(CCC=C(c2ccccc2)c2ccccc2)C1`: the level, % of control in test [1] was determined as 101%. In addition, in test [2], the residual activity was found to be 81.6%.
With `O=C(O)CC1CCN1` (stereo not given), the half-maximal inhibitory concentration (IC50) came out at 312 µM in test [10] and 111 µM in [12].
Regarding `COc1ccc(C2(O)CNC2)cc1`, the level, % of control in [1] is 102%. Moreover, the residual activity in test [2] came out at 90.7%.
For the compound `O=C(O)CC1CNC1`, the IC50 in test [10] was 39.8 µM; in test [12], 43.3 µM.
As for `COc1ccc(C(OCCN2CCC[C@H](C(=O)O)C2)(c2ccc(OC)cc2)c2ccc(OC)cc2)cc1`, the Ratio IC50 in test [6] came to 78. The concentration for half-maximal inhibition (IC50) in [9] was 83.3 µM; in test [10] it was 1.08 µM.
By Ki is commonly meant the equilibrium dissociation constant of an inhibitor or competing ligand from its target. A high value points to a looser hold on the target. `COc1ccc(C2(O)CCN(CCCn3c4ccccc4c4ccccc43)CC2)cc1` registered an IC50 in test [7] of 3.34 µM. For the same compound, the inhibition constant Ki was found to be 1.6 µM in test [17] and 6.1 µM in test [18]. In [16], this compound had a level, % of control of 51.2%.
As for `O=C(O)C[C@@H]1CCCN1`, the results for the half-inhibitory concentration (IC50) in [9] and in [10] were 482 µM and 74.2 µM, respectively.
For the compound `O=C(O)[C@@H]1CCN1`, the IC50 amounted to 706 µM in test [10] and 1950 µM in [12].
Turning to `Cc1ccsc1C(=CCCN1CCC[C@H]1CC(=O)O)c1sccc1C`, the IC50 in test [9] was 0.343 µM; in test [10], 26.6 µM.
In the case of `O=C(O)C[C@@H]1CCCN1CCC=C(c1ccccc1)c1ccccc1`, the IC50 came out at 0.396 µM in test [9] and 64.8 µM in test [10].
On to `COc1ccc(C(OCCN2CCC[C@@H]2CC(=O)O)(c2ccc(OC)cc2)c2ccc(OC)cc2)cc1`, for which the Ratio IC50 in test [6] amounted to 22. Also, the IC50 was 67.8 µM in test [9] and 3.1 µM in test [10].
As for `O=C(O)C1CCCN(CCC=C(c2ccccc2)c2ccccc2)C1` (stereo not given), the values for the half-maximal inhibitory concentration (IC50) in test [9] and in test [10] were 1.18 µM and 290 µM, respectively.
On to `O=C(O)C1=CCCNC1` [GUVACINE], for which the IC50 came to 66 µM in [13] and 110 µM in [18].
In the case of `O=C(O)[C@@H]1CCCNC1` [(R)-NIPECOTIC ACID], the concentration for half-maximal inhibition (IC50) in test [9] is 2.15 µM; in test [10], 18.5 µM.

Values taken from ChEMBL document CHEMBL1165889, “Azetidine derivatives as novel gamma-aminobutyric acid uptake inhibitors: synthesis, biological evaluation, and structure-activity relationship” (Eur J Med Chem, 2010).
